The source of these data is article PMC5623067 (Bioorganic & medicinal chemistry letters, 2017).

Data set [1] deals with T1, human topoisomerase IIα (Homo sapiens, UniProt P11388). The data set can be described thus: DNA. Particulars: kDNA decatenation. Type of data set: biochemical.
The target in data set [2] is T1, human topoisomerase IIα. Kind of data set: Inhibition of topoisomerase IIα-mediated DNA cleavage in the presence of Ca2+. The format is biochemical. Particulars: Ca2+ in place of Mg2+; 150 nM enzyme; xanthone up to 10 µM. In short, it runs like this: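 Negatively supercoiled DNA incubated with 150 nM human topoisomerase IIα and test compound. CaCl2 was added to raise baseline enzyme-mediated DNA cleavage. Cleaved DNA was resolved on gels, with controls of DNA without enzyme and enzyme without compound. Cleavage without compound was set to 100%. Gels are representative of 3 experiments, and standard deviations come from 2-3 independent experiments.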

The target in data set [3] is T1, human topoisomerase IIα. Kind of data set: DNA relaxation catalyzed by 150 nM topoisomerase IIα. Type of data set: biochemical. Particulars: 10 µM compound. In short, it runs like this: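 Negatively supercoiled DNA relaxed by 150 nM human topoisomerase IIα with test compound present. Gels show supercoiled DNA without enzyme and enzyme-treated DNA without compound as controls. Each gel is representative of 2-4 independent experiments.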

Data set [4] has as its target T1, human topoisomerase IIα. Kind of data set: Competition assay: block of etoposide-enhanced DNA cleavage. Particulars: 100 µM etoposide; 5-100 µM compound (compound 5 up to 10 µM). The format is biochemical.
Data set [5] has as its target T1, human topoisomerase IIα. The data set can be described thus: DNA relaxation assay. Type of data set: biochemical. To be noted: 3 nM enzyme; for IC50: IC50 for inhibition of DNA relaxation, negatively supercoiled DNA.
Data set [6] can be described thus: Solubility limit noted in the assays. To be noted: only used up to 10 µM. The format is physicochemical.
Data set [7] has as its target T1, human topoisomerase IIα. Kind of data set: ATP hydrolysis catalyzed by topoisomerase IIα. The format is biochemical. To be noted: up to 50 µM.

Values joined by “and” are separate entries in the source; they are usually repeats but may differ in a detail not shown here. Equal entries are not always repeated.

T1 sequence (P11388 whole entry): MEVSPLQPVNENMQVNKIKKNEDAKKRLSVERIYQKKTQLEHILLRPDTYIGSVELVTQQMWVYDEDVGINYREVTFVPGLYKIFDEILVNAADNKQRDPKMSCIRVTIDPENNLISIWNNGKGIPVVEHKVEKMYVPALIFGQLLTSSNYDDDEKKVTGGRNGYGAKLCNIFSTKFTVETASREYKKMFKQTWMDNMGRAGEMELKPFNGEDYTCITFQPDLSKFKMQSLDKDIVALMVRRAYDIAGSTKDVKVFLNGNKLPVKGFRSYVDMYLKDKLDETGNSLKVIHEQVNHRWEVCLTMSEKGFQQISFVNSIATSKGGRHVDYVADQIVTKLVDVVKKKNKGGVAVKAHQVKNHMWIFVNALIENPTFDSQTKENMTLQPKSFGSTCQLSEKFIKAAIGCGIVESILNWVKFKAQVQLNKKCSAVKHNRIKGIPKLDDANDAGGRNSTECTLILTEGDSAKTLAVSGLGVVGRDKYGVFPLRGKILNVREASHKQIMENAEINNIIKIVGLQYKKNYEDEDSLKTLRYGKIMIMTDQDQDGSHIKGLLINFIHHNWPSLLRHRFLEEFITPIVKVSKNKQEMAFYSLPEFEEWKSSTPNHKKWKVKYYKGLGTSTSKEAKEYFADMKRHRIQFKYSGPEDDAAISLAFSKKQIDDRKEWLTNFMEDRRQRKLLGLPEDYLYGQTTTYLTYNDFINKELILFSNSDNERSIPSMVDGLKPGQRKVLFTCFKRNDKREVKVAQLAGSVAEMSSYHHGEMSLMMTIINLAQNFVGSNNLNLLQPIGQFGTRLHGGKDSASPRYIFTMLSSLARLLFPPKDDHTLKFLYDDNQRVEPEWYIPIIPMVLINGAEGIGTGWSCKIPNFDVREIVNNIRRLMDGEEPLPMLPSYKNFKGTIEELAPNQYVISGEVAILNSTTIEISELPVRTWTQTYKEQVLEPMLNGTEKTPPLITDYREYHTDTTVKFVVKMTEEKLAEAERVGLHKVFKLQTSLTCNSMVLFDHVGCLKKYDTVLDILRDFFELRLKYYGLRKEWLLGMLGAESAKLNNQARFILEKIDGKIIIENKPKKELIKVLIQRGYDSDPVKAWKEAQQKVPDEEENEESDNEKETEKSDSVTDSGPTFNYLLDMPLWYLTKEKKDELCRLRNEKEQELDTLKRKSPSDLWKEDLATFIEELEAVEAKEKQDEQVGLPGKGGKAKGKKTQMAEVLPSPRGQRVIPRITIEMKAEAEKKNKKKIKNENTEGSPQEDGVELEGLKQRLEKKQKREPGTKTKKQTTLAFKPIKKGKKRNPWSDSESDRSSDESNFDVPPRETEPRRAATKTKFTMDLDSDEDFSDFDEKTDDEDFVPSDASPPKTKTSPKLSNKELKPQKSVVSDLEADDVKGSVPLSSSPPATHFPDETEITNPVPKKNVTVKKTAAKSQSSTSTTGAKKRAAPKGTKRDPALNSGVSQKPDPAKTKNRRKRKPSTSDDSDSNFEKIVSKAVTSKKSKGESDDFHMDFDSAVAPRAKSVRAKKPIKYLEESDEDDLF

For the compound `Cl.Cl.NCCCNCC(O)COc1cc(O)c2c(=O)c3ccccc3oc2c1` (stereo not drawn) [compound 2], on human topoisomerase IIα [1], the “order of potency in decatenation assay” value is “much more potent than compound 6”. The “inhibition of enzyme-mediated DNA cleavage” value at human topoisomerase IIα [2] is recorded as “do not inhibit the DNA cleavage step”. Further, the “inhibition of DNA relaxation by 150 nM enzyme” value (shortened to “inhibition of DNA relaxation”) against human topoisomerase IIα [3] is recorded as “complete (or near complete) inhibition”. Further, the “ability to block DNA cleavage enhancement by etoposide” value (from here on “ability … by etoposide”) at human topoisomerase IIα [4] is on record as “competed with etoposide”.
As for `O=c1c2ccccc2oc2cc(O)cc(O)c12` [compound 6, 1,3-dyhydroxy-9h-xanthen-9-one], the “ability to inhibit DNA relaxation at 10 µM” value on human topoisomerase IIα [5] (10 µM) is “no ability to inhibit DNA relaxation”. The “inhibition of DNA relaxation” value on human topoisomerase IIα [3] was “no ability to inhibit DNA relaxation”.
What is called IC50 is the concentration at which inhibition is half-maximal. A high value points to weaker potency. For the compound `Cl.Cl.Cl.Cl.NCCCNCCCCNCCCNCC(O)COc1cc(O)c2c(=O)c3ccccc3oc2c1` (stereo not drawn) [compound 5], the 50% inhibitory concentration (IC50) at human topoisomerase IIα [5] was ~1 µM and < 5 µM. Also, the “order of potency in decatenation assay” value at human topoisomerase IIα [1] is recorded as “much more potent than compound 6”. At human topoisomerase IIα [2], the “inhibition of enzyme-mediated DNA cleavage” value was “do not inhibit the DNA cleavage step”. Further, on human topoisomerase IIα [3], the “inhibition of DNA relaxation” value is listed as “complete (or near complete) inhibition”. Further, the “ability … by etoposide” value at human topoisomerase IIα [4] was “competed with etoposide”. In addition, in data set [6], the solubility in assay result was “solubility issues”.
For the compound `NCCCCNCCCNCC(O)COc1cc(O)c2c(=O)c3ccccc3oc2c1.O=C(O)C(F)(F)F.O=C(O)C(F)(F)F.O=C(O)C(F)(F)F` (stereo not drawn) [compound 4], the 50% inhibitory concentration (IC50) against human topoisomerase IIα [5] is 2.5 to 5 µM and < 5 µM. Besides, the “order of potency in decatenation assay” value at human topoisomerase IIα [1] is reported as “much more potent than compound 6”. Moreover, the “inhibition of enzyme-mediated DNA cleavage” value at human topoisomerase IIα [2] is “do not inhibit the DNA cleavage step”. The “inhibition of DNA relaxation” value on human topoisomerase IIα [3] is “complete (or near complete) inhibition”. Moreover, at human topoisomerase IIα [7], the “inhibition of ATP hydrolysis in the absence of DNA” value is reported as “no inhibition was observed”. Further, the “ability … by etoposide” value on human topoisomerase IIα [4] is reported as “competed with etoposide”.
